Bioassay records as filed in PubChem BioAssay.
STK33 kinase inh – human STK33 kinase inhibition | Q9BYT3 | purified STK33, MBP phosphorylation, ADP-Glo luminescence | inhibition, % at 10 µM | 320,000 tested, 0.073% active;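 active = inhibition at or above 25%, using the most active replicate where run in duplicate; inactive = inhibition below 25%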
GSK3beta inhib – human GSK3beta kinase inhibition; P49841; GST-GSK3beta kinase, ADP-Glo luminescence, 60 min; hits give low values; activity score (negative = inhibition), % at 10 µM; 300,000 tested, 0.038% active;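 active = more than half of replicate wells score below -50%, meaning over 50% inhibition versus plate controls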;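 note: 0% = median DMSO wells and -100% = median GW8510 positive control wells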
Target sequence (P49841 whole entry, looked up): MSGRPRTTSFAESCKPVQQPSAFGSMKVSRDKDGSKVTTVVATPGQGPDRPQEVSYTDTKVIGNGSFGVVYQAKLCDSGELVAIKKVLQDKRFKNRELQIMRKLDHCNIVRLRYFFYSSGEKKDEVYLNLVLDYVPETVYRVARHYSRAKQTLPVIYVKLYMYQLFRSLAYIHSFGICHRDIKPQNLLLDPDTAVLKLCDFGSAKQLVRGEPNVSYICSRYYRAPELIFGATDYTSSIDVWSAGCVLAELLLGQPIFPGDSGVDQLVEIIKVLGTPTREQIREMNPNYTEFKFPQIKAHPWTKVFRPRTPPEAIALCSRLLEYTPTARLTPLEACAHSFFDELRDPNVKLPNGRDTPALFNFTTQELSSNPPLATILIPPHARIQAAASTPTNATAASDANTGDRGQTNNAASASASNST
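Test system: GST-fused GSK3beta enzyme, cell-free | Quantity: 1.6 ng GST-GSK3beta enzyme per well | Reagent: 25 µM ATP with peptide substrate | Schedule: 60 min enzyme reaction, room temperature | Signal: Luminescent ADP-Glo measurement of ADP formed | Read-out basis: Score relative to plate controls | Control set: DMSO and 20 µM GW8510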
CDK5 p35 inh – blocks human CDK5/p35 kinase activity. Recombinant CDK5/p35, ADP-Glo luminescence, 60 min. 330,000 tested, 0.01% active. inhibition, % at 10 µM;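 active = highest replicate inhibition of at least 50% and at least 75% of replicates reaching 50%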;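 note: plate controls were DMSO neutral control for no effect and GW8510 at 10 µM for full effect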
GSK3 alpha inh – blocks human GSK-3 alpha kinase. 320,000 tested, 0.1% active. ADP-Glo luminescence, 60 min. P49840. inhibition, % at 10 µM;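 active = more than half of replicates show inhibition above 20%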;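 note: GST-tagged GSK-3 alpha with peptide substrate and 25 µM ATP; 0% = DMSO neutral wells and 100% = GW8510 positive control wells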
Dyrk1A ADPGlo – inhibitors of rat Dyrk1A kinase; inhibition, % at 12.5 µM; ADP-Glo luminescence, NFATc1 peptide; AID 504441; 310,000 tested, 0.43% active; in the data active = inhibition above about 50%;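 note: plate controls were vehicle with enzyme for no effect and no enzyme for full effect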
* hit, by the source's call; nt = no result shown. Only a selection was taken, and hits are over-represented in it overall.

SMILES	STK33 kinase inh	GSK3beta inhib	CDK5 p35 inh	GSK3 alpha inh	Dyrk1A ADPGlo
Nc1nc(NCCOCCO)nc(NCC2CCCO2)c1[N+](=O)[O-] (stereo not drawn)	-1	-60*	1	60*	-3
Cc1[nH]cnc1C(=O)N/N=C/c1c(Cl)cccc1Cl	27*	-29	26	33	28
Cc1cc(C)cc(OCc2ccc(C(=O)NN)o2)c1	-1	-1	-1	15	6
C[C@H](CO)N1C[C@H](C)[C@@H](CN(C)S(C)(=O)=O)Oc2c(NC(=O)c3ccncc3)cccc2C1=O	-1	nt	-1	-1	9
Oc1ccc(/C=C/c2ccnc3ccccc23)cc1	25*	-3	-2	-2	-4
COc1ccc(C2=CC3=C(Br)C(=O)C(C)(O)C(=O)C3=CO2)cc1 (stereo not drawn)	29*	2	3	0	4
c1coc(C2Nc3ccccc3-c3nc4ccccc4n32)c1 (stereo not drawn)	36*	0	3	5	6
Nc1c(O)ccc2c1C(=O)c1ccccc1C2=O	35*	-13	nt	30	nt
COc1ccc(-c2csc(NC(=O)c3ccccc3NS(=O)(=O)c3ccc(F)c(F)c3)n2)cc1	-1	4	-6	-5	57*
CC(=O)N(C)c1ccc(N=Cc2c(O)ccc3ccccc23)cc1	62*	-2	1	1	-4
Cc1[nH]nc2c1C(c1cccs1)C1=C(CCCC1=O)N2 (stereo not drawn)	8	-50*	4	70*	5
CCN(CC)c1ccc(C=C2C(=O)OC3(CCCCC3)OC2=O)cc1	-3	-1	1	-2	-2
O=c1cc(-c2ccc(O)c(O)c2)oc2cc(O)cc(O)c12	-1	-35	15	27	91*
FC(F)(F)c1ccc(C2Nc3cccc4cccc(c34)N2)cc1	nt	nt	2	nt	7
COc1ccc(C(=O)c2sc(NC(C)C)nc2N)cc1OC	-1	nt	-3	91*	2
NC(=O)N/N=C/c1c(O)ccc2oc3c(c12)CCCC3	75*	-6	90*	85*	15
CC(/C=C/c1ccccc1)=N/O	0	0	0	5	1
CCc1nnc(NS(=O)(=O)c2ccc(NCc3cc(Cl)cc(Cl)c3O)cc2)s1	0	3	-2	-9	-5
CCOc1ccc(NC(=O)c2nn(-c3ccc(OC)cc3OC)c(=O)c3ccccc23)cc1	-1	2	nt	-1	nt
O=C(COC(=O)COc1ccccc1)NC1CCCC1	-1	nt	-1	-2	nt
Cc1cc(C(=O)O)cc(S(=O)(=O)NNC(=O)c2cccs2)c1C	-2	3	-2	-3	1
CCOC(=O)C1=C(C)NC2=C(C(=O)CCC2)C1c1cccs1 (stereo not drawn)	2	0	0	-3	3
COc1ccc(-c2cnnc(N/N=C/c3ccc(O)cc3)n2)cc1	0	1	0	4	34
COC(=O)c1ccc(CSc2nnc(-c3ccncc3)o2)o1	-1	-42	0	66*	-10
CN(CCOc1ccc(Cl)cc1)C(=O)C1CCN(C(=O)c2ccc(Cl)cc2)CC1	-2	2	-1	1	2
SMILES	STK33 kinase inh	GSK3beta inhib	CDK5 p35 inh	GSK3 alpha inh	Dyrk1A ADPGlo
CC(C)(C)OC(=O)N1CCC(NC(=O)c2[nH]cnc2C(=O)Nc2ccon2)CC1	-1	nt	0	72*	-7
CCN(CC)CCCNc1nc(N)c([N+](=O)[O-])c(N2CCCCCC2)n1	-1	-16	0	54*	11
Cc1cccn2c(=O)nc(SCC(=O)N3CCC(Cc4ccccc4)CC3)nc12	-1	4	-1	-1	-1
Oc1ccc(/C=N/Nc2ccnc3cc(Cl)ccc23)cc1O	67*	1	3	1	8
COc1ccc(Nc2nc(N)c(C(=O)c3ccc(OC)cc3)s2)cc1	4	-65*	15	77*	nt
O/N=C/c1cn(-c2ccccc2)nc1-c1cccnc1	0	-29	1	71*	0
COc1ccc(NC(=O)CN2CCN(C3c4ccccc4-c4ccccc43)CC2)cc1	0	-3	0	nt	7
COc1ccc(CCNC(=O)C(=O)NCC2OCCN2S(=O)(=O)c2ccccc2)cc1 (stereo not drawn)	0	1	0	-2	4
N#C/C(=C\c1ccc(O)c(O)c1)C(=O)c1ccc(O)c(O)c1	28*	nt	13	9	48
CNC(=O)NC(=O)CSc1nc(-c2cccs2)c(C#N)c(=O)[nH]1	nt	-75*	1	nt	6
C=CCc1ccc(O)c(-c2ccc(O)c(CC=C)c2)c1	1	3	0	2	10
Cc1ccc(Sc2ccc(/C=N/O)cc2[N+](=O)[O-])cc1	-2	-1	2	0	4
O=C(O)c1cc2ccccc2c(N=Nc2cccnc2)c1O	1	-5	1	0	73*
Cc1ccc(N2CC(NC(=O)C(=O)c3c[nH]c4ccccc34)CC2=O)cc1C (stereo not drawn)	-2	-4	-1	-1	-3
O=C(Nc1ccncc1)c1c(Cl)cccc1Cl	-2	nt	4	-1	-3
Cc1nc(Nc2ccccc2)sc1C(=O)c1ccccc1	-2	-15	0	6	-5
O=C(COC(=O)c1cccs1)c1ccc2c(c1)OCCO2	10	2	11	13	13
COc1ccc(OC)c(Nc2nc(NCCCN(C)C)nc(N)c2[N+](=O)[O-])c1	14	-65*	-9	88*	39
COC(=O)Nc1nnc(Cc2ccccc2)s1	26*	-23	2	0	4
Nc1nc(NC2CCCCC2)nc(NCCO)c1[N+](=O)[O-]	3	-58*	1	86*	2
COc1ccc2c(c1)-c1c(ssc1=S)C(C)(C)N2	2	-60*	2	1	32
COCCNc1nc(N)c([N+](=O)[O-])c(NC2CCCCC2)n1	1	-19	-1	61*	3
N/C(=N\OC(=O)c1ccc(Cl)cc1Cl)c1ccccn1	6	-11	8	6	8
COc1cc(/C=C/C(O)=C/C(=O)/C=C/c2ccc(O)cc2)ccc1O	43*	nt	-2	-3	-1
CC(=O)n1cc(-c2ccncc2)c2ccccc21	10	-13	2	23	69*
SMILES	STK33 kinase inh	GSK3beta inhib	CDK5 p35 inh	GSK3 alpha inh	Dyrk1A ADPGlo
Cc1oc2c(Cl)c(Cl)c(O)c(CN(C)C)c2c1C(=O)c1ccc(Cl)cc1	-1	7	0	70*	15
COc1ccc(/C=N/NC(=O)c2cc3cc(OC)c(OC)cc3[nH]2)cc1	2	-1	0	3	3
CC1(C(=O)O)CCC(C(=O)Nc2ccc(F)cc2)C1(C)C (stereo not drawn)	-2	-3	1	-2	-2
OCC[C@H]1C[C@H](O)[C@@H](O)[C@]2(Cc3ccccc3CCO2)O1	0	nt	-1	-1	5
c1ccc(C2=Nn3c(nnc3-c3cccs3)SC2)cc1	-2	1	0	-4	nt
O=C(COC(=O)c1cc(S(=O)(=O)N2CCOCC2)ccc1F)Nc1ccc(Cl)cn1	1	nt	2	51*	nt
